Measurements taken from ChEMBL document CHEMBL2407079, “Potent DGAT1 Inhibitors in the Benzimidazole Class with a Pyridyl-oxy-cyclohexanecarboxylic Acid Moiety” (ACS Med Chem Lett, 2013).

Columns and labels:
Rhesus monkey = assay: AUC in rhesus monkey assessed as trans-4-(5-(5-fluoro-1H-benzo[d]imidazol-2-yl)-2,3'-bipyridin-6'-yloxy)cyclohexanecarboxylic acid at 2 mg/kg, po; type: ADME, organism-based, Macaca mulatta, Plasma; parameters: dose 2 mg/kg, route oral; conditions: in vivo
Method in brief: (§1)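 Rhesus monkeys; iv 1 mg/kg as a solution in EtOH/PEG400/water (10:50:40), and oral 2 mg/kg as a solution in 0.5% methylcellulose. Plasma measured for the parent and the epimer metabolite.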

[1] = AUC in rhesus monkey at 2 mg/kg, po; type: ADME, organism-based, Macaca mulatta; parameters: dose 2 mg/kg, route oral; conditions: plasma; method in brief: as §1
[2] = Cmax in rhesus monkey at 2 mg/kg, po; type: ADME, organism-based, Macaca mulatta; parameters: dose 2 mg/kg, route oral; conditions: in vivo; method in brief: as §1
[3] = Tmax in rhesus monkey at 2 mg/kg, po; type: ADME, organism-based, Macaca mulatta; parameters: dose 2 mg/kg, route oral; conditions: in vivo; method in brief: as §1
[4] = Half life in rhesus monkey at 1 mg/kg, iv; type: ADME, organism-based, Macaca mulatta; parameters: dose 1 mg/kg, route intravenous; conditions: in vivo; method in brief: as §1
[5] = Volume of distribution at steady state in rhesus monkey at 1 mg/kg, iv; type: ADME, organism-based, Macaca mulatta; parameters: dose 1 mg/kg, route intravenous; conditions: in vivo, read-out: Vdss; method in brief: as §1
[6] = Clearance in rhesus monkey at 1 mg/kg, iv; type: ADME, organism-based, Macaca mulatta; parameters: dose 1 mg/kg, route intravenous; conditions: in vivo; method in brief: as §1
[7] = Bioavailability in rhesus monkey at 1 mg/kg, iv; type: ADME, organism-based, Macaca mulatta; conditions: in vivo; method in brief: as §1
Canis familiaris = assay: AUC in beagle dog assessed as trans-4-(5-(5-fluoro-1H-benzo[d]imidazol-2-yl)-2,3'-bipyridin-6'-yloxy)cyclohexanecarboxylic acid at 2 mg/kg, po; type: ADME, organism-based, Canis lupus familiaris, Plasma; parameters: dose 2 mg/kg, route oral; conditions: in vivo
Method in brief: (§2)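 Beagles; iv 0.55 mg/kg as a solution in EtOH/PEG400/water (10:50:40), and oral 2 mg/kg as a solution in 0.5% methylcellulose. Plasma measured for the parent and the epimer metabolite.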

[8] = AUC in beagle dog at 2 mg/kg, po; type: ADME, organism-based, Canis lupus familiaris; parameters: dose 2 mg/kg, route oral; conditions: plasma; method in brief: as §2
[9] = Tmax in beagle dog at 2 mg/kg, po; type: ADME, organism-based, Canis lupus familiaris; parameters: dose 2 mg/kg, route oral; conditions: in vivo; method in brief: as §2
[10] = Cmax in beagle dog at 2 mg/kg, po; type: ADME, organism-based, Canis lupus familiaris; parameters: dose 2 mg/kg, route oral; conditions: in vivo; method in brief: as §2
[11] = Half life in beagle dog at 0.55 mg/kg, iv; type: ADME, organism-based, Canis lupus familiaris; parameters: dose 0.55 mg/kg, route intravenous; conditions: in vivo; method in brief: as §2
[12] = Volume of distribution at steady state in beagle dog at 0.55 mg/kg, iv; type: ADME, organism-based, Canis lupus familiaris; parameters: dose 0.55 mg/kg, route intravenous; conditions: in vivo, read-out: Vdss; method in brief: as §2
[13] = Clearance in beagle dog at 0.55 mg/kg, iv; type: ADME, organism-based, Canis lupus familiaris; parameters: dose 0.55 mg/kg, route intravenous; conditions: in vivo; method in brief: as §2
[14] = Bioavailability in beagle dog at 0.55 mg/kg, iv; type: ADME, organism-based, Canis lupus familiaris; conditions: in vivo; method in brief: as §2
Rattus norvegicus [15] = assay: AUC in Sprague-Dawley rat assessed as trans-4-(5-(5-fluoro-1H-benzo[d]imidazol-2-yl)-2,3'-bipyridin-6'-yloxy)cyclohexanecarboxylic acid at 10 mg/kg, po; type: ADME, organism-based, Plasma; parameters: dose 10 mg/kg, route oral; conditions: in vivo
Method in brief: (§3)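 Sprague–Dawley rats; oral 10 mg/kg given as a solid dispersion formulation, with the iv arm at 1 mg/kg in EtOH/PEG400/water (10:50:40). Plasma exposure measured for the parent and for the epimer metabolite.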

[16] = AUC in Sprague-Dawley rat at 10 mg/kg, po; type: ADME, organism-based; parameters: dose 10 mg/kg, route oral; conditions: plasma; method in brief: as §3
[17] = Tmax in Sprague-Dawley rat at 10 mg/kg, po; type: ADME, organism-based; parameters: dose 10 mg/kg, route oral; conditions: in vivo; method in brief: as §3
[18] = Half life in Sprague-Dawley rat at 1 mg/kg, iv; type: ADME, organism-based; parameters: dose 1 mg/kg, route intravenous; conditions: in vivo
Method in brief: (§4)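 Sprague–Dawley rats; intravenous dose of 1 mg/kg given as a solution in EtOH/PEG400/water (10:50:40).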

[19] = Cmax in Sprague-Dawley rat at 10 mg/kg, po; type: ADME, organism-based; parameters: dose 10 mg/kg, route oral; conditions: in vivo; method in brief: as §3
[20] = Volume of distribution at steady state in Sprague-Dawley rat at 1 mg/kg, iv; type: ADME, organism-based; parameters: dose 1 mg/kg, route intravenous; conditions: in vivo, read-out: Vdss; method in brief: as §4
[21] = Clearance in Sprague-Dawley rat at 1 mg/kg, iv; type: ADME, organism-based; parameters: dose 1 mg/kg, route intravenous; conditions: in vivo; method in brief: as §4
[22] = Bioavailability in Sprague-Dawley rat at 1 mg/kg, iv; type: ADME, organism-based; conditions: in vivo; method in brief: as §4
[23] = target: T1, Diacylglycerol O-acyltransferase 1 (Mus musculus, UniProt Q9Z2A7); assay: Inhibition of mouse DGAT1
T1 sequence (Q9Z2A7 whole entry): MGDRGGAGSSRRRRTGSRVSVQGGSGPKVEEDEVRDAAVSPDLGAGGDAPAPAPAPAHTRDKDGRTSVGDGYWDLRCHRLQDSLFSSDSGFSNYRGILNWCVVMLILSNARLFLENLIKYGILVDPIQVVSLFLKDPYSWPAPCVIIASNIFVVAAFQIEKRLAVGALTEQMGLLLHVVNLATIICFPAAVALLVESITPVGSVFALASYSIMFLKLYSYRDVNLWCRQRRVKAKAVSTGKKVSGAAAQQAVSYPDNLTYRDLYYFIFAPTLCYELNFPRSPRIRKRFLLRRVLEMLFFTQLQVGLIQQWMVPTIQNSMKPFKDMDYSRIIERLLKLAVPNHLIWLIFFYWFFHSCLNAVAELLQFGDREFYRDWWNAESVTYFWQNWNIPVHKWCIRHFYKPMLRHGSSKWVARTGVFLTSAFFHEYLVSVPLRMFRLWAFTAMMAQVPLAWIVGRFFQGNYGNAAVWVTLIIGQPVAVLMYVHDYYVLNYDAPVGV

[24] = Lipophilicity, log D of the compound by HPLC analysis; type: physicochemical
[25] = target: T2, Diacylglycerol O-acyltransferase 1 (Homo sapiens, UniProt O75907); assay: Inhibition of human DGAT1
T2 sequence (O75907 whole entry): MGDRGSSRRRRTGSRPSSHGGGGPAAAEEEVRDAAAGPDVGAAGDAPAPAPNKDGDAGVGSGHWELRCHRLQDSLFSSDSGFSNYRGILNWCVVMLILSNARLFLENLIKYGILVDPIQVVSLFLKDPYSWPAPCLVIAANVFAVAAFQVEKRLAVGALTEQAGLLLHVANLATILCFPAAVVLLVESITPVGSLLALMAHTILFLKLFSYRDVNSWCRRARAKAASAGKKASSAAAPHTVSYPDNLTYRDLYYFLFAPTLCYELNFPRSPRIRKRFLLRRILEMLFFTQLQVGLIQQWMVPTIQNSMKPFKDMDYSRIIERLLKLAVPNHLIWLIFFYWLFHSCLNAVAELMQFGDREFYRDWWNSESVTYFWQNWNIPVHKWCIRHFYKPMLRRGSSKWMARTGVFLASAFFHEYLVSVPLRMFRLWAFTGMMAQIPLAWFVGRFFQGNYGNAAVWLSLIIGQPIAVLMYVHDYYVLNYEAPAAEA

Rattus norvegicus [26] = assay: AUC in Sprague-Dawley rat assessed as cis-4-(5-(5-fluoro-1H-benzo[d]imidazol-2-yl)-2,3'-bipyridin-6'-yloxy)cyclohexanecarboxylic acid at 2 mg/kg, po; type: ADME, organism-based, Plasma; parameters: dose 2 mg/kg, route oral; conditions: in vivo
Method in brief: (§5)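 Sprague–Dawley rats; 1 mg/kg iv and 2 mg/kg p.o., both as solutions in EtOH/PEG400/water (10:50:40). Plasma AUC measured for the parent and, where applicable, for the epimerized metabolite formed in vivo.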

[27] = AUC in Sprague-Dawley rat at 2 mg/kg, po; type: ADME, organism-based; parameters: dose 2 mg/kg, route oral; conditions: plasma; method in brief: as §5

Compound: O=C(O)[C@H]1CC[C@@H](Oc2ccc(-c3ccc(-c4nc5ccc(F)cc5[nH]4)cn3)cn2)CC1
- AUC (Rhesus monkey): 0.56 µM·h
- AUC [1]: 0.2 µM·h
- Cmax [2]: 10 nM
- Tmax [3]: 8 h
- half-life [4]: 2 h
- Vd [5]: 0.37 L/kg
- clearance [6]: 12.4 mL/min/kg
- bioavailability [7]: 3%
- AUC (Canis familiaris): 0.06 µM·h
- AUC [8]: 0.05 µM·h
- Tmax [9]: 0.25 h
- Cmax [10]: 60 nM
- half-life [11]: 0.82 h
- Vd [12]: 0.63 L/kg
- clearance [13]: 32.3 mL/min/kg
- bioavailability [14]: 2%
- AUC (Rattus norvegicus [15]): 2.47 µM·h
- AUC [16]: 0.25 µM·h
- Tmax [17]: 2 h
- half-life [18]: 1.69 h
- Cmax [19]: 60 nM
- Vd [20]: 2.18 L/kg
- clearance [21]: 31.8 mL/min/kg
- bioavailability [22]: 2%
- IC50 [23]: 3.4 nM
- logD [24]: 1.02
- IC50 [25]: 2 nM

Compound: O=C(O)[C@H]1CC[C@@H](Oc2ccc(-c3ccc(-c4nc5cc(F)c(F)cc5[nH]4)cn3)cn2)CC1
- IC50 [23]: 3.4 nM
- logD [24]: 1.28
- IC50 [25]: 1.4 nM

Compound: O=C(O)[C@H]1CC[C@H](Oc2ccc(-c3ccc(-c4nc5ccc(F)cc5[nH]4)cn3)cn2)CC1
- AUC (Rattus norvegicus [26]): 0.48 µM·h
- AUC [27]: 4.47 µM·h
- half-life [18]: 0.86 h
- Vd [20]: 0.46 L/kg
- clearance [21]: 4.2 mL/min/kg
- bioavailability [22]: 24%
- IC50 [23]: 8.1 nM
- IC50 [25]: 2.5 nM
